Reference: EPA's CvTdb concentration-time database
Values joined by “and” are separate entries in the source; they are usually repeats but may differ in a detail not shown here. Identical values can stand only once.

Legend:
mouse = experiment: concentration in blood after dosing; negative times count back from the end of exposure; conditions: dosed: tert-amyl methyl ether, inhalation, duration: 6 hr, CD-1 (Charles River)
Procedure, shortened: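 Points were largely digitised from plot screenshots with WebPlotDigitizer or otherwise copied from tables, and they remain in the units each source reported. They come from published in vivo toxicokinetic studies and two structured collections. Sampling and analytical methods follow each source and were often not reported.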

rat = experiment: amount in urine after dosing (umol); conditions: inhalation, duration: 4 hr, F344 (Harlan Winkelmann)

CCC(C)(C)OC [tertiary amyl methyl ether]
mouse
Conditions | concentration in blood [ng/mL]
0.102 h, 100 ppm, male | 239
0.1024 h, 100 ppm, male | 295
0.1031 h, 100 ppm, male | 389
0.1368 h, 500 ppm, male | 3510
0.1371 h, 500 ppm, male | 4130
0.1374 h, 500 ppm, male | 4840
0.1381 h, 500 ppm, male | 6060
0.1502 h, 100 ppm, male | 655
0.1928 h, 2500 ppm, male | 29900
0.1936 h, 2500 ppm, male | 24400
0.3202 h, 500 ppm, male | 2390
0.3841 h, 2500 ppm, male | 24800
0.385 h, 2500 ppm, male | 19700
0.3858 h, 2500 ppm, male | 14700
0.4399 h, 100 ppm, male | 209
0.444 h, 2500 ppm, female | 22700
0.4444 h, 2500 ppm, female | 20100
0.4448 h, 2500 ppm, female | 17200
0.4618 h, 100 ppm, male | 127
0.4629 h, 100 ppm, male | 273
0.8712 h, 500 ppm, male | 37.4
0.8718 h, 500 ppm, male | 1260
0.9575 h, 2500 ppm, male | 15100
0.9591 h, 2500 ppm, male | 4950
0.9832 h, 2500 ppm, female | 10000
1.014 h, 2500 ppm, female | 15500
1.656 h, 100 ppm, male | 2.6
2.039 h, 2500 ppm, male | 5350
2.04 h, 2500 ppm, male | 286
9.736 h, 500 ppm, male | 67.1
9.816 h, 100 ppm, male | 1.38
9.95 h, 2500 ppm, male | 153
17.75 h, 100 ppm, male | 3.94
17.86 h, 2500 ppm, male | 441
57.5 min, 2500 ppm, male | 10000
224 s, 2500 ppm, female | 37500
226 s, 2500 ppm, female | 34900
229 s, 2500 ppm, female | 29400

mouse, during exposure
Conditions | concentration in blood
-171 s, 100 ppm, male | 1330 ng/mL
-165 s, 100 ppm, male | 1570 ng/mL
-160 s, 100 ppm, male | 1750 ng/mL
-6 h, 100 ppm, male | 1190 ng/mL
-6 h, 2500 ppm, male | 19400 ng/mL
-5.956 h, 100 ppm, male | 1080 ng/mL
-5.842 h, 100 ppm, male | 1220 ng/mL
-5.755 h, 100 ppm, male | 806 ng/mL
-5.69 h, 500 ppm, male | 7230 ng/mL
-5.688 h, 500 ppm, male | 9580 ng/mL
-5.663 h, 100 ppm, male | 1040 ng/mL
-5.662 h, 100 ppm, male | 1100 ng/mL
-5.642 h, 100 ppm, male | 814 ng/mL
-5.627 h, 2500 ppm, female | 37500 ng/mL
-5.168 h, 500 ppm, male | 7230 ng/mL
-5.167 h, 500 ppm, male | 8960 ng/mL
-5.138 h, 500 ppm, male | 5900 ng/mL
-5.124 h, 100 ppm, male | 780 ng/mL
-5.123 h, 100 ppm, male | 866 ng/mL
-5.122 h, 100 ppm, male | 1090 ng/mL
-5.094 h, 2500 ppm, female | 64100 ng/mL
-5.092 h, 2500 ppm, female | 54400 ng/mL
-5.089 h, 2500 ppm, female | 32500 ng/mL
-5.084 h, 2500 ppm, male | 49400 ng/mL
-5.083 h, 2500 ppm, male | 44300 ng/mL
-5.081 h, 2500 ppm, male | 34600 ng/mL
-5.077 h, 2500 ppm, male | 9690 ng/mL
-5.053 h, 2500 ppm, male | 59500 ng/mL
-4.247 h, 500 ppm, male | 9570 ng/mL
-4.246 h, 500 ppm, male | 11400 ng/mL
-4.245 h, 500 ppm, male | 12000 ng/mL
-4.086 h, 100 ppm, male | 926 ng/mL
-4.061 h, 100 ppm, male | 1220 ng/mL
-4.06 h, 100 ppm, male | 1360 ng/mL
-4.007 h, 2500 ppm, male | 71700 ng/mL
-4.005 h, 2500 ppm, male | 61100 ng/mL
-3.988 h, 2500 ppm, female | 67100 ng/mL
-3.987 h, 2500 ppm, female | 61600 ng/mL
-3.974 h, 2500 ppm, male | 66600 ng/mL
-3.972 h, 2500 ppm, male | 49300 ng/mL
-2.21 h, 500 ppm, male | 33800 ng/mL
-2.166 h, 2500 ppm, male | 78800 ng/mL
-2.165 h, 2500 ppm, male | 72500 ng/mL
-2.164 h, 2500 ppm, male | 66200 ng/mL
-2.159 h, 2500 ppm, female | 96100 ng/mL
-2.144 h, 100 ppm, male | 1310 ng/mL and 1340 ng/mL
-2.142 h, 100 ppm, male | 1570 ng/mL
-2.129 h, 500 ppm, male | 11900 ng/mL
-2.128 h, 500 ppm, male | 13700 ng/mL
-2.127 h, 500 ppm, male | 15500 ng/mL
-2.125 h, 2500 ppm, female | 81400 ng/mL
-2.122 h, 100 ppm, male | 1220 ng/mL
-0.1963 h, 500 ppm, male | 12000 ng/mL
-0.1937 h, 500 ppm, male | 17200 ng/mL
-0.1933 h, 500 ppm, male | 17800 ng/mL
-0.1652 h, 2500 ppm, male | 83400 ng/mL
-0.1636 h, 2500 ppm, male | 73700 ng/mL
-0.1617 h, 2500 ppm, male | 61500 ng/mL
-0.1057 h, 2500 ppm, female | 101000 ng/mL
-0.1034 h, 2500 ppm, female | 86400 ng/mL
-0.1026 h, 2500 ppm, female | 81300 ng/mL

CCC(C)(C)O [tertiary amyl alcohol]
mouse, male
Conditions | concentration in blood
0.1295 h, 2500 ppm | 209000 ng/mL
0.1808 h, 500 ppm | 29600 ng/mL
0.1823 h, 500 ppm | 32600 ng/mL
0.1835 h, 500 ppm | 34900 ng/mL
0.1993 h, 2500 ppm | 170000 ng/mL
0.2 h, 2500 ppm | 165000 ng/mL
0.2011 h, 2500 ppm | 158000 ng/mL
0.5116 h, 500 ppm | 16700 ng/mL
0.5437 h, 500 ppm | 19500 ng/mL
0.545 h, 500 ppm | 22000 ng/mL
0.5455 h, 500 ppm | 23100 ng/mL
0.5766 h, 2500 ppm | 194000 ng/mL
0.5768 h, 2500 ppm | 193000 ng/mL
0.5776 h, 2500 ppm | 187000 ng/mL
0.59 h, 2500 ppm | 109000 ng/mL
1.057 h, 500 ppm | 3620 ng/mL
1.059 h, 500 ppm | 7190 ng/mL
1.061 h, 500 ppm | 12200 ng/mL
1.062 h, 500 ppm | 12600 ng/mL
1.12 h, 2500 ppm | 175000 ng/mL
1.123 h, 2500 ppm | 155000 ng/mL and 153000 ng/mL and 151000 ng/mL
1.914 h, 500 ppm | 752 ng/mL
1.945 h, 500 ppm | 139 ng/mL
2.052 h, 2500 ppm | 105000 ng/mL
2.058 h, 2500 ppm | 66500 ng/mL and 65300 ng/mL
2.059 h, 2500 ppm | 57700 ng/mL
4.101 h, 2500 ppm | 3630 ng/mL and 1940 ng/mL
9.951 h, 500 ppm | 73.9 ng/mL
10.17 h, 2500 ppm | 1840 ng/mL
17.96 h, 500 ppm | 8.51 ng/mL
18.11 h, 2500 ppm | 2120 ng/mL
126 s, 500 ppm | 44300 ng/mL
133 s, 2500 ppm | 192000 ng/mL
137 s, 2500 ppm | 184000 ng/mL
138 s, 2500 ppm | 183000 ng/mL
151 s, 500 ppm | 57900 ng/mL
343 s, 500 ppm | 42500 ng/mL

mouse, male, during exposure
Conditions | concentration in blood
-6 h, 100 ppm | 3.59 ng/mL
-5.999 h, 500 ppm | 1220 ng/mL
-5.907 h, 500 ppm | 2450 ng/mL
-5.876 h, 500 ppm | 2750 ng/mL
-5.873 h, 2500 ppm | 2950 ng/mL
-5.818 h, 100 ppm | 247 ng/mL and 289 ng/mL
-5.817 h, 100 ppm | 326 ng/mL and 401 ng/mL
-5.814 h, 500 ppm | 4080 ng/mL
-5.771 h, 100 ppm | 487 ng/mL
-5.747 h, 2500 ppm | 7170 ng/mL
-5.725 h, 100 ppm | 600 ng/mL
-5.72 h, 500 ppm | 7750 ng/mL
-5.659 h, 100 ppm | 386 ng/mL and 450 ng/mL
-5.567 h, 500 ppm | 6220 ng/mL
-5.507 h, 500 ppm | 5100 ng/mL
-5.476 h, 100 ppm | 694 ng/mL
-5.474 h, 500 ppm | 9590 ng/mL
-5.464 h, 2500 ppm | 25700 ng/mL
-5.433 h, 2500 ppm | 29900 ng/mL
-5.244 h, 2500 ppm | 40100 ng/mL
-5.135 h, 500 ppm | 11400 ng/mL and 11600 ng/mL
-5.134 h, 500 ppm | 13700 ng/mL and 14100 ng/mL
-4.958 h, 100 ppm | 720 ng/mL
-4.937 h, 100 ppm | 510 ng/mL
-4.936 h, 100 ppm | 630 ng/mL
-4.934 h, 100 ppm | 828 ng/mL
-4.899 h, 2500 ppm | 67100 ng/mL
-4.898 h, 2500 ppm | 64100 ng/mL and 61600 ng/mL
-4.897 h, 2500 ppm | 57400 ng/mL
-4.057 h, 500 ppm | 20900 ng/mL
-4.055 h, 500 ppm | 23900 ng/mL
-4.054 h, 500 ppm | 26200 ng/mL and 27300 ng/mL
-4 s, 500 ppm | 33800 ng/mL
-3.898 h, 100 ppm | 686 ng/mL
-3.897 h, 100 ppm | 870 ng/mL
-3.895 h, 100 ppm | 1130 ng/mL
-3.874 h, 100 ppm | 926 ng/mL
-3.797 h, 2500 ppm | 131000 ng/mL
-3.796 h, 2500 ppm | 123000 ng/mL and 121000 ng/mL
-3.791 h, 2500 ppm | 94900 ng/mL
-2.118 h, 500 ppm | 33200 ng/mL
-2.087 h, 500 ppm | 34400 ng/mL and 34600 ng/mL
-2.086 h, 500 ppm | 36700 ng/mL
-1.99 h, 2500 ppm | 155000 ng/mL
-1.979 h, 100 ppm | 1160 ng/mL
-1.978 h, 100 ppm | 1210 ng/mL
-1.96 h, 2500 ppm | 162000 ng/mL
-1.957 h, 2500 ppm | 146000 ng/mL
-1.953 h, 100 ppm | 1570 ng/mL

CC(O)C(C)(C)O (stereo not given) [2-methyl-2,3-butanediol]
amount in urine, rat, dosed: tert-amyl methyl ether
Conditions | 3.8 ppm | 38.4 ppm
5.961 h | – | 1.13
5.981 h | 0.237 | –
11.86 h | 0.262 | –
12.08 h | – | 2.25
17.94 h | 0.179 | 1.18
23.82 h | 0.0479 | –
23.95 h | – | 0.366
29.9 h | 0.0229 | –
29.96 h | – | 0.165
35.73 h | 0.0302 | –
36.08 h | – | 0.225
41.81 h | 0.024 | –
41.88 h | – | 0.175
47.74 h | 0.0115 | –
47.95 h | – | 0.084

CC(C)(O)C(=O)O [2-hydroxyisobutyrate]
rat
Conditions | amount in urine
5.92 h, dosed: ethyl tert-butyl ether, 4.5 ppm | 0.229
5.923 h, dosed: methyl tert-butyl ether, 38.7 ppm | 1.23
5.99 h, dosed: ethyl tert-butyl ether, 40.6 ppm | 1.23
11.86 h, dosed: ethyl tert-butyl ether, 4.5 ppm | 0.657
11.94 h, dosed: ethyl tert-butyl ether, 40.6 ppm | 3.65
11.94 h, dosed: methyl tert-butyl ether, 38.7 ppm | 6.37
11.97 h, dosed: methyl tert-butyl ether, 4.5 ppm | 0.837
17.79 h, dosed: ethyl tert-butyl ether, 4.5 ppm | 1.03
17.99 h, dosed: methyl tert-butyl ether, 38.7 ppm | 2.57
18.01 h, dosed: methyl tert-butyl ether, 4.5 ppm | 0.625
18.03 h, dosed: ethyl tert-butyl ether, 40.6 ppm | 5.39
23.79 h, dosed: ethyl tert-butyl ether, 4.5 ppm | 0.405
23.95 h, dosed: methyl tert-butyl ether, 4.5 ppm | 0.205
23.95 h, dosed: methyl tert-butyl ether, 38.7 ppm | 0.915
23.98 h, dosed: ethyl tert-butyl ether, 40.6 ppm | 0.922
29.73 h, dosed: ethyl tert-butyl ether, 4.5 ppm | 0.355
29.93 h, dosed: ethyl tert-butyl ether, 40.6 ppm | 0.521
29.93 h, dosed: methyl tert-butyl ether, 38.7 ppm | 0.315
29.96 h, dosed: methyl tert-butyl ether, 4.5 ppm | 0.239
